According to ChEMBL document CHEMBL4152188, “Design, synthesis and biological evaluation of C(4) substituted monobactams as antibacterial agents against multidrug-resistant Gram-negative bacteria” (Eur J Med Chem, 2018):
Converted amounts (≈) assume the structure as drawn.

How the values were obtained:
Assay type in all cases: functional
[1] = test system: Pseudomonas aeruginosa; assay: Antibacterial activity against IMP-4 producing Pseudomonas aeruginosa isolate 208247 after 18 hrs in presence of BPL by CLSI broth microdilution method; conditions: isolate 208247, 18 h
How it was run: (§1)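 CLSI broth microdilution against clinical isolates (ESBL E. coli, KPC-2 MDR K. pneumoniae, IMP-4 MDR P. aeruginosa; five per species). Iron limitation: Mueller-Hinton broth supplemented with 16 mg/liter 2,2'-bipyridyl to complex iron and induce iron uptake systems. Read-out: MIC.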

[2] = test system: Klebsiella pneumoniae; assay: Antibacterial activity against KPC-2 producing Klebsiella pneumoniae isolate 212229 after 18 hrs in presence of BPL by CLSI broth microdilution method; conditions: isolate 212229, 18 h; how it was run: as §1
[3] = test system: Escherichia coli; assay: Antibacterial activity against extended-spectrum beta-lactamase producing Escherichia coli isolate 106342 after 18 hrs in presence of BPL by CLSI broth microdilution method; conditions: isolate 106342, 18 h; how it was run: as §1
[4] = test system: Escherichia coli; assay: Antibacterial activity against extended-spectrum beta-lactamase producing Escherichia coli isolate 212648 after 18 hrs in presence of BPL by CLSI broth microdilution method; conditions: isolate 212648, 18 h; how it was run: as §1
[5] = test system: Pseudomonas aeruginosa; assay: Antibacterial activity against IMP-4 producing Pseudomonas aeruginosa isolate 212886 after 18 hrs by CLSI broth microdilution method; conditions: isolate 212886, 18 h
[6] = test system: Klebsiella pneumoniae; assay: Antibacterial activity against KPC-2 producing Klebsiella pneumoniae isolate 212229 after 18 hrs by CLSI broth microdilution method; conditions: isolate 212229, 18 h
[7] = test system: Klebsiella pneumoniae; assay: Antibacterial activity against KPC-2 producing Klebsiella pneumoniae isolate 209735 after 18 hrs by CLSI broth microdilution method; conditions: isolate 209735, 18 h
[8] = test system: Klebsiella pneumoniae; assay: Selectivity index, ratio of MIC for against KPC-2 producing Klebsiella pneumoniae isolate 212423 to MIC for against KPC-2 producing Klebsiella pneumoniae isolate 212423 in presence of BPL
[9] = test system: Escherichia coli; assay: Antibacterial activity against Escherichia coli isolate 210737 after 18 hrs in presence of BPL by CLSI broth microdilution method; conditions: isolate 210737, 18 h; how it was run: as §1
[10] = test system: Klebsiella pneumoniae; assay: Antibacterial activity against KPC-2 producing Klebsiella pneumoniae isolate 212423 after 18 hrs by CLSI broth microdilution method; conditions: isolate 212423, 18 h
[11] = test system: Klebsiella pneumoniae; assay: Antibacterial activity against KPC-2 producing Klebsiella pneumoniae isolate 209632 after 18 hrs by CLSI broth microdilution method; conditions: isolate 209632, 18 h
[12] = test system: Escherichia coli; assay: Antibacterial activity against Escherichia coli isolate 210737 after 18 hrs by CLSI broth microdilution method; conditions: isolate 210737, 18 h
[13] = test system: Klebsiella pneumoniae; assay: Antibacterial activity against KPC-2 producing Klebsiella pneumoniae isolate 209735 after 18 hrs in presence of BPL by CLSI broth microdilution method; conditions: isolate 209735, 18 h; how it was run: as §1
[14] = test system: Pseudomonas aeruginosa; assay: Antibacterial activity against IMP-4 producing Pseudomonas aeruginosa isolate 212886 after 18 hrs in presence of BPL by CLSI broth microdilution method; conditions: isolate 212886, 18 h; how it was run: as §1
[15] = test system: Escherichia coli; assay: Antibacterial activity against extended-spectrum beta-lactamase producing Escherichia coli isolate 212648 after 18 hrs by CLSI broth microdilution method; conditions: isolate 212648, 18 h
[16] = test system: Escherichia coli; assay: Antibacterial activity against extended-spectrum beta-lactamase producing Escherichia coli isolate 209285 after 18 hrs by CLSI broth microdilution method; conditions: isolate 209285, 18 h
[17] = test system: Escherichia coli; assay: Selectivity index, ratio of MIC for against extended-spectrum beta-lactamase producing Escherichia coli isolate 209285 to MIC for extended-spectrum beta-lactamase producing Escherichia coli isolate 209285 in presence of BPL
[18] = test system: Escherichia coli; assay: Antibacterial activity against extended-spectrum beta-lactamase producing Escherichia coli isolate 106342 after 18 hrs by CLSI broth microdilution method; conditions: isolate 106342, 18 h
[19] = test system: Klebsiella pneumoniae; assay: Selectivity index, ratio of MIC for against KPC-2 producing Klebsiella pneumoniae isolate 209735 to MIC for against KPC-2 producing Klebsiella pneumoniae isolate 209735 in presence of BPL
[20] = test system: Escherichia coli; assay: Antibacterial activity against extended-spectrum beta-lactamase producing Escherichia coli isolate 208687 after 18 hrs by CLSI broth microdilution method; conditions: isolate 208687, 18 h
[21] = test system: Pseudomonas aeruginosa; assay: Antibacterial activity against IMP-4 producing Pseudomonas aeruginosa isolate 209321 after 18 hrs by CLSI broth microdilution method; conditions: isolate 209321, 18 h
[22] = test system: Escherichia coli; assay: Selectivity index, ratio of MIC for against extended-spectrum beta-lactamase producing Escherichia coli isolate 208687 to MIC for extended-spectrum beta-lactamase producing Escherichia coli isolate 208687 in presence of BPL
[23] = test system: Pseudomonas aeruginosa; assay: Antibacterial activity against IMP-4 producing Pseudomonas aeruginosa isolate 209471 after 18 hrs by CLSI broth microdilution method; conditions: isolate 209471, 18 h
[24] = test system: Klebsiella pneumoniae; assay: Antibacterial activity against KPC-2 producing Klebsiella pneumoniae isolate 212232 after 18 hrs in presence of BPL by CLSI broth microdilution method; conditions: isolate 212232, 18 h; how it was run: as §1
[25] = test system: Pseudomonas aeruginosa; assay: Antibacterial activity against IMP-4 producing Pseudomonas aeruginosa isolate 207272 after 18 hrs in presence of BPL by CLSI broth microdilution method; conditions: isolate 207272, 18 h; how it was run: as §1
[26] = test system: Pseudomonas aeruginosa; assay: Selectivity index, ratio of MIC for against IMP-4 producing Pseudomonas aeruginosa isolate 207272 to MIC for against IMP-4 producing Pseudomonas aeruginosa isolate 207272 in presence of BPL
[27] = test system: Klebsiella pneumoniae; assay: Antibacterial activity against KPC-2 producing Klebsiella pneumoniae isolate 209632 after 18 hrs in presence of BPL by CLSI broth microdilution method; conditions: isolate 209632, 18 h; how it was run: as §1
[28] = test system: Pseudomonas aeruginosa; assay: Antibacterial activity against IMP-4 producing Pseudomonas aeruginosa isolate 207272 after 18 hrs by CLSI broth microdilution method; conditions: isolate 207272, 18 h
[29] = test system: Klebsiella pneumoniae; assay: Selectivity index, ratio of MIC for against KPC-2 producing Klebsiella pneumoniae isolate 212232 to MIC for against KPC-2 producing Klebsiella pneumoniae isolate 212232 in presence of BPL
[30] = test system: Pseudomonas aeruginosa; assay: Selectivity index, ratio of MIC for against IMP-4 producing Pseudomonas aeruginosa isolate 208247 to MIC for against IMP-4 producing Pseudomonas aeruginosa isolate 208247 in presence of BPL
[31] = test system: Klebsiella pneumoniae; assay: Antibacterial activity against KPC-2 producing Klebsiella pneumoniae isolate 212232 after 18 hrs by CLSI broth microdilution method; conditions: isolate 212232, 18 h
[32] = test system: Escherichia coli; assay: Selectivity index, ratio of MIC for against Escherichia coli isolate 210737 to MIC for Escherichia coli isolate 210737 in presence of BPL
[33] = test system: Escherichia coli; assay: Antibacterial activity against extended-spectrum beta-lactamase producing Escherichia coli isolate 208687 after 18 hrs in presence of BPL by CLSI broth microdilution method; conditions: isolate 208687, 18 h; how it was run: as §1
[34] = test system: Pseudomonas aeruginosa; assay: Antibacterial activity against IMP-4 producing Pseudomonas aeruginosa isolate 209471 after 18 hrs in presence of BPL by CLSI broth microdilution method; conditions: isolate 209471, 18 h; how it was run: as §1
[35] = test system: Escherichia coli; assay: Selectivity index, ratio of MIC for against extended-spectrum beta-lactamase producing Escherichia coli isolate 212648 to MIC for extended-spectrum beta-lactamase producing Escherichia coli isolate 212648 in presence of BPL
[36] = test system: Pseudomonas aeruginosa; assay: Antibacterial activity against IMP-4 producing Pseudomonas aeruginosa isolate 209321 after 18 hrs in presence of BPL by CLSI broth microdilution method; conditions: isolate 209321, 18 h; how it was run: as §1
[37] = test system: Escherichia coli; assay: Selectivity index, ratio of MIC for against extended-spectrum beta-lactamase producing Escherichia coli isolate 106342 to MIC for extended-spectrum beta-lactamase producing Escherichia coli isolate 106342 in presence of BPL
[38] = test system: Klebsiella pneumoniae; assay: Selectivity index, ratio of MIC for against KPC-2 producing Klebsiella pneumoniae isolate 212229 to MIC for against KPC-2 producing Klebsiella pneumoniae isolate 212229 in presence of BPL
[39] = test system: Escherichia coli; assay: Antibacterial activity against extended-spectrum beta-lactamase producing Escherichia coli isolate 209285 after 18 hrs in presence of BPL by CLSI broth microdilution method; conditions: isolate 209285, 18 h; how it was run: as §1
[40] = test system: Klebsiella pneumoniae; assay: Selectivity index, ratio of MIC for against KPC-2 producing Klebsiella pneumoniae isolate 209632 to MIC for against KPC-2 producing Klebsiella pneumoniae isolate 209632 in presence of BPL
[41] = test system: Klebsiella pneumoniae; assay: Antibacterial activity against KPC-2 producing Klebsiella pneumoniae isolate 212423 after 18 hrs in presence of BPL by CLSI broth microdilution method; conditions: isolate 212423, 18 h; how it was run: as §1
[42] = test system: Pseudomonas aeruginosa; assay: Antibacterial activity against IMP-4 producing Pseudomonas aeruginosa isolate 208247 after 18 hrs by CLSI broth microdilution method; conditions: isolate 208247, 18 h

Work on `Cc1csc(SC[C@@H]2[C@H](NC(=O)/C(=N\OC(c3cc(=O)c(O)cn3O)C(C)C)c3csc(N)n3)C(=O)N2S(=O)(=O)O)n1` (some centres not stated) yielded an MIC [1] of 64 µg/mL, an MIC [2] of 0.5 µg/mL and an MIC [3] of 2 µg/mL. The MIC [4] was 1 µg/mL, the MIC [5] was > 64 µg/mL and the MIC [6] was 1 µg/mL (≈ 1.52 µM). For the same molecule, the MIC [7] was 2 µg/mL (≈ 3.03 µM), the “Selectivity Index” value [8] was 2 and the MIC [9] was 0.25 µg/mL. For the same molecule, the MIC [10] was 2 µg/mL (≈ 3.03 µM), the MIC [11] was 1 µg/mL (≈ 1.52 µM) and the MIC [12] was 0.5 µg/mL (≈ 0.758 µM). The MIC [13] was 2 µg/mL, the MIC [14] was > 64 µg/mL and the MIC [15] was 1 µg/mL (≈ 1.52 µM). For the same molecule, the MIC [16] was 2 µg/mL (≈ 3.03 µM), the “Selectivity Index” value [17] was 2 and the MIC [18] was 2 µg/mL (≈ 3.03 µM). For the same molecule, the “Selectivity Index” value [19] was 1, the MIC [20] was 2 µg/mL (≈ 3.03 µM) and the MIC [21] was > 64 µg/mL. For the same molecule, the “Selectivity Index” value [22] was 8, the MIC [23] was > 64 µg/mL and the MIC [24] was 1 µg/mL. For the same molecule, the MIC [25] was 64 µg/mL, the “Selectivity Index” value [26] was 1 and the MIC [27] was 0.5 µg/mL. The MIC [28] was 64 µg/mL (≈ 97 µM), the “Selectivity Index” value [29] was 2 and the “Selectivity Index” value [30] was 1. The MIC [31] was 2 µg/mL (≈ 3.03 µM), the “Selectivity Index” value [32] was 2 and the MIC [33] was 0.25 µg/mL. For the same molecule, the MIC [34] was > 64 µg/mL, the “Selectivity Index” value [35] was 1 and the MIC [36] was > 64 µg/mL. For the same molecule, the “Selectivity Index” value [37] was 1, the “Selectivity Index” value [38] was 2 and the MIC [39] was 1 µg/mL. The “Selectivity Index” value [40] was 2, the MIC [41] was 1 µg/mL and the MIC [42] was 64 µg/mL (≈ 97 µM).
`CC(C)C(O/N=C(\C(=O)NC1C(=O)N(S(=O)(=O)O)C12CCOCC2)c1csc(N)n1)c1cc(=O)c(O)cn1O` (configuration not stated) showed an MIC [1] of 64 µg/mL, an MIC [2] of 1 µg/mL and an MIC [3] of 4 µg/mL. The MIC [4] was 2 µg/mL, the MIC [5] was > 64 µg/mL and the MIC [6] was 8 µg/mL (≈ 13.6 µM). For the same molecule, the MIC [7] was 4 µg/mL (≈ 6.82 µM), the “Selectivity Index” value [8] was 2 and the MIC [9] was 1 µg/mL. The MIC [10] was 4 µg/mL (≈ 6.82 µM), the MIC [11] was 4 µg/mL (≈ 6.82 µM) and the MIC [12] was 1 µg/mL (≈ 1.7 µM). The MIC [13] was 1 µg/mL, the MIC [14] was > 64 µg/mL and the MIC [15] was 8 µg/mL (≈ 13.6 µM). The MIC [16] was 16 µg/mL (≈ 27.3 µM), the “Selectivity Index” value [17] was 2 and the MIC [18] was 8 µg/mL (≈ 13.6 µM). The “Selectivity Index” value [19] was 4, the MIC [20] was 4 µg/mL (≈ 6.82 µM) and the MIC [21] was > 64 µg/mL. For the same molecule, the “Selectivity Index” value [22] was 4, the MIC [23] was > 64 µg/mL and the MIC [24] was 0.06 µg/mL. For the same molecule, the MIC [25] was 64 µg/mL, the MIC [27] was 1 µg/mL and the MIC [28] was > 64 µg/mL. The “Selectivity Index” value [29] was 32, the MIC [31] was 2 µg/mL (≈ 3.41 µM) and the “Selectivity Index” value [32] was 1. For the same molecule, the MIC [33] was 1 µg/mL, the MIC [34] was > 64 µg/mL and the “Selectivity Index” value [35] was 4. The MIC [36] was > 64 µg/mL, the “Selectivity Index” value [37] was 2 and the “Selectivity Index” value [38] was 8. For the same molecule, the MIC [39] was 8 µg/mL, the “Selectivity Index” value [40] was 4 and the MIC [41] was 2 µg/mL. For the same molecule, the MIC [42] was > 64 µg/mL.
